This note sets out measurements from ChEMBL document CHEMBL4118021, “Studies of TAK1-centered polypharmacology with novel covalent TAK1 inhibitors” (Bioorg Med Chem, 2017).

One may read the inhibition as the change of the read-out against control, counted positive when it falls.

Holding throughout (assay type): cell-based
For test [1], the target named is T1, Aurora kinase A (Homo sapiens) (UniProt O14965).
T1 sequence (whole entry): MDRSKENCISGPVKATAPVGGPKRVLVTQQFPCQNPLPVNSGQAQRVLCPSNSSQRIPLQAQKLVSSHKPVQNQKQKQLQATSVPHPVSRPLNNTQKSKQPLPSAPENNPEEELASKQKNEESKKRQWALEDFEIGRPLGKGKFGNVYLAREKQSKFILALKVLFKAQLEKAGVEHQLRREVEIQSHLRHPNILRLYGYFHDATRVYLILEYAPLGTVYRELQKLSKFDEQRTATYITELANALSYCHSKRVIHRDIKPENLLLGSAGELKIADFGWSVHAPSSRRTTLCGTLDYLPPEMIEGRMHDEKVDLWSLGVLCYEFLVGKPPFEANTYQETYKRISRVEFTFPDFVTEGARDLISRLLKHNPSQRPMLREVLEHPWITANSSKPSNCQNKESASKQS
Briefly: Inhibition of AurA in human SKCO1 cells at 1 uM after 4 hrs using biotin labeled FILALKVLFK probe by mass-spectrometric analysis relative to control. The method, boiled down:
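Live SK-CO-1 cells were treated 4 h with compound at 1 μM or DMSO, then lysed. Lysates were labeled with a lysine-reactive ATP/ADP-biotin probe and analysed by mass spectrometry. Percent inhibition is the loss of probe-dependent recovery of the kinase peptide relative to DMSO.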

The target in test [2] is Aurora kinase B (Homo sapiens) (UniProt Q96GD4). Briefly: Inhibition of AurB in human SKCO1 cells at 1 uM after 4 hrs using biotin labeled SHFIVALKVLFK probe by mass-spectrometric analysis relative to control.
In test [3] the target is T2, Mitogen-activated protein kinase kinase kinase kinase 3 (Homo sapiens) (UniProt Q8IVH8).
T2 sequence (whole entry): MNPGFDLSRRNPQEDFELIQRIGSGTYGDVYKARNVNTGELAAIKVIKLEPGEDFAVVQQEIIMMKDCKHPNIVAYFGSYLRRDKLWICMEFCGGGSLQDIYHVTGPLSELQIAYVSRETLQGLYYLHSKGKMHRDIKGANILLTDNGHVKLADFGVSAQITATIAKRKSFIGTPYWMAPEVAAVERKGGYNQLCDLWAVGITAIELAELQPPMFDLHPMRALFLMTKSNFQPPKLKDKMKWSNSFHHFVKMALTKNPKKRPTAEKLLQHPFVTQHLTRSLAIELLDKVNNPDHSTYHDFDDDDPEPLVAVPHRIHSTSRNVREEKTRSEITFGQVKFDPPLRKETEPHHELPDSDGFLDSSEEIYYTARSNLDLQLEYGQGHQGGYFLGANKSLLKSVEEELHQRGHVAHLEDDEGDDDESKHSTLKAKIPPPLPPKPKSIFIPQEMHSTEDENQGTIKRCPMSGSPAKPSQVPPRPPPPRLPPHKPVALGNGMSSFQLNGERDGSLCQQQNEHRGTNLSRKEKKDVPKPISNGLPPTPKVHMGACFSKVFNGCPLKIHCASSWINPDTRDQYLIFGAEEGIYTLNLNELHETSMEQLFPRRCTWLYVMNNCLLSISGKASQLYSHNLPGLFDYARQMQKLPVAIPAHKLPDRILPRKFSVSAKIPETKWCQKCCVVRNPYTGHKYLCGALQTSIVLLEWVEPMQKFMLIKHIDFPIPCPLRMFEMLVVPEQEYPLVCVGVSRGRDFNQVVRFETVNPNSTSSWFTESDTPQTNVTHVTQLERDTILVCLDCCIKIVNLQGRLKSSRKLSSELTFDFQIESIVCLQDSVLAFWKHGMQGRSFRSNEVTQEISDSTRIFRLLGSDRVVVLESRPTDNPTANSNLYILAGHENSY
Put plainly: Inhibition of KHS2 in human SKCO1 cells at 1 uM after 4 hrs using biotin labeled NVNTGELAAIKVIK probe by mass-spectrometric analysis relative to control.

In test [4] the target is T3, Mixed lineage kinase domain-like protein (Homo sapiens) (UniProt Q8NB16).
T3 sequence (whole entry): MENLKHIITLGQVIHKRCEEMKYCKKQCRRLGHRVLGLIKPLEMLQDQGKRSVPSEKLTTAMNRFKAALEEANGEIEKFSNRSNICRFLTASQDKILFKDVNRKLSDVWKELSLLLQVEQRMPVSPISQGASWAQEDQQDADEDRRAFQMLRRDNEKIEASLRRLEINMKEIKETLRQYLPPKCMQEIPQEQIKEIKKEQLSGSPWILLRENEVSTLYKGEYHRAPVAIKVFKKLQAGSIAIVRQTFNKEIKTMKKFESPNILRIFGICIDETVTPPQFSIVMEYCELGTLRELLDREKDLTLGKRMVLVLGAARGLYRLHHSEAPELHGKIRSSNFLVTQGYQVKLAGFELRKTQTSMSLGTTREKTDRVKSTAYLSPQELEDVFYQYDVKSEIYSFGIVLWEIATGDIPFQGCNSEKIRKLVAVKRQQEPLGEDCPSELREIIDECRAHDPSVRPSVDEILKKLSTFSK
Briefly: Inhibition of MLKL in human SKCO1 cells at 1 uM after 4 hrs using biotin labeled APVAIKVFK probe by mass-spectrometric analysis relative to control.

Test [5] concerns the target Ribosomal protein S6 kinase alpha-4 (Homo sapiens) (UniProt O75676). Put plainly: Inhibition of MSK2 domain1 in human SKCO1 cells at 1 uM after 4 hrs using biotin labeled DLKLENVLLDSEGHIVLTDFGLSK probe by mass-spectrometric analysis relative to control.
In test [6] the target is T4, STE20-related kinase adapter protein beta (Homo sapiens) (UniProt Q9C0K7).
T4 sequence (whole entry): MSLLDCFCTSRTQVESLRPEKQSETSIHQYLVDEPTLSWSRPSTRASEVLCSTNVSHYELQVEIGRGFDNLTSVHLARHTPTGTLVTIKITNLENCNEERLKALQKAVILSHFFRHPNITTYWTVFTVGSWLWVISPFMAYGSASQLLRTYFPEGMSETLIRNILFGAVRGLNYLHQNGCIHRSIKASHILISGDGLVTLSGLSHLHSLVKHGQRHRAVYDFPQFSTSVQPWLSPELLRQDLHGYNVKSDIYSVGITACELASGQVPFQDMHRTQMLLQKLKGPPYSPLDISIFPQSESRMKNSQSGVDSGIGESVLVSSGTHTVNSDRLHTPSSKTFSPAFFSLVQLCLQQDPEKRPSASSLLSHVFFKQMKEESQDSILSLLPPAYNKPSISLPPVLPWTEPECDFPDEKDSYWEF
Briefly: Inhibition of STLK6 in human SKCO1 cells at 1 uM after 4 hrs using biotin labeled SIKASHILISGDGLVTLSGLSHLHSLV probe by mass-spectrometric analysis relative to control. The method in brief:
(§1)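 Live SK-CO-1 cells exposed to compound at 1 μM or DMSO for 4 h (KiNativ). Lysates then labeled with lysine-reactive ATP/ADP-biotin probe, and probe-labeled kinase peptides quantified by mass spectrometry. Percent inhibition of probe-dependent recovery calculated relative to DMSO-treated cells.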

Test [7] addresses Mitogen-activated protein kinase kinase kinase kinase 4 (Homo sapiens) (UniProt O95819). Put plainly: Inhibition of ZC1/HGK in human SKCO1 cells at 1 uM after 4 hrs using biotin labeled DIKGQNVLLTENAEVK probe by mass-spectrometric analysis relative to control. The following applies: pooled result: one value given for 3 cell lines, strains, targets or settings. The method in brief:
as §1

Sequence of Aurora kinase B (Homo sapiens) (Q96GD4 whole entry): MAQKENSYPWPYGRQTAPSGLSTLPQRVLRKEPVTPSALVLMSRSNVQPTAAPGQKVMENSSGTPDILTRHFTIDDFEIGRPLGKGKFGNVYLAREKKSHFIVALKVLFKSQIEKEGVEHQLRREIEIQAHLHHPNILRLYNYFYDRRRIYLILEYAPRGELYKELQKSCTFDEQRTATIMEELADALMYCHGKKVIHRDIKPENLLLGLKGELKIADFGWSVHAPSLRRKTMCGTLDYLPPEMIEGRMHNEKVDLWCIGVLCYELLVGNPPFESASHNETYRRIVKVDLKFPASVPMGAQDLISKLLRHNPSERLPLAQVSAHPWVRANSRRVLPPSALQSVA
Sequence of Mitogen-activated protein kinase kinase kinase kinase 4 (Homo sapiens) (O95819 2-1239 limits assumed): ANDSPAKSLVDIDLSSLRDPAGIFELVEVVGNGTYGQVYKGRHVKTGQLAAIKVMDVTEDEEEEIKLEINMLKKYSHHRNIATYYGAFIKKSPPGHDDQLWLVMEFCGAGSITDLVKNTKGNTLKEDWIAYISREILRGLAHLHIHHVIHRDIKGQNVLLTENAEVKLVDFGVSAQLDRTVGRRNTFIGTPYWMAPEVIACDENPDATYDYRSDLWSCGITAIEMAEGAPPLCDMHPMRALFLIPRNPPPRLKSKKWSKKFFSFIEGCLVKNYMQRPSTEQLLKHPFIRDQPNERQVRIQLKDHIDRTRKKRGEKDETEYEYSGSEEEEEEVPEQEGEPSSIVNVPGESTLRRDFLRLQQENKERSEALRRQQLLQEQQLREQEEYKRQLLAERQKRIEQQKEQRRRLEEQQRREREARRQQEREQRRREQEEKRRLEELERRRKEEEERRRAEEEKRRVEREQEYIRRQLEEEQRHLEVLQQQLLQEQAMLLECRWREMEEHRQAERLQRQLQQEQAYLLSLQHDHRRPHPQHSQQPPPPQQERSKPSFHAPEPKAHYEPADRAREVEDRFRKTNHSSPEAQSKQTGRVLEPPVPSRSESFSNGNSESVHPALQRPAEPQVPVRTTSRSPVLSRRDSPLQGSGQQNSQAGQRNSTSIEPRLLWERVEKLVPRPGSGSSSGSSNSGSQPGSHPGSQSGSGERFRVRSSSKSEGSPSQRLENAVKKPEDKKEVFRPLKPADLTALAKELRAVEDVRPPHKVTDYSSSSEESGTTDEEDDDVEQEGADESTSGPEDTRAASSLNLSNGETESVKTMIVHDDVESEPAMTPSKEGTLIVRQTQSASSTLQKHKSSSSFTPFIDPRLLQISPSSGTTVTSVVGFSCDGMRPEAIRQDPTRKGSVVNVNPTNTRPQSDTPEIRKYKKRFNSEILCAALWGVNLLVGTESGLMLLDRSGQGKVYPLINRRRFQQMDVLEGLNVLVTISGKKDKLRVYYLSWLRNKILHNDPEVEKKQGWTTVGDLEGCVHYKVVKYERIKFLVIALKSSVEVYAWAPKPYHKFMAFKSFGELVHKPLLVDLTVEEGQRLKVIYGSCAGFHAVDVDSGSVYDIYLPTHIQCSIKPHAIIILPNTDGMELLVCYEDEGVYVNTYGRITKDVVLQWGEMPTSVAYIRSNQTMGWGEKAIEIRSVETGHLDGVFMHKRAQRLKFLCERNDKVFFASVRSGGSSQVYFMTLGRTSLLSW
Sequence of Ribosomal protein S6 kinase alpha-4 (Homo sapiens) (O75676 whole entry, looked up, the tested form may be a part): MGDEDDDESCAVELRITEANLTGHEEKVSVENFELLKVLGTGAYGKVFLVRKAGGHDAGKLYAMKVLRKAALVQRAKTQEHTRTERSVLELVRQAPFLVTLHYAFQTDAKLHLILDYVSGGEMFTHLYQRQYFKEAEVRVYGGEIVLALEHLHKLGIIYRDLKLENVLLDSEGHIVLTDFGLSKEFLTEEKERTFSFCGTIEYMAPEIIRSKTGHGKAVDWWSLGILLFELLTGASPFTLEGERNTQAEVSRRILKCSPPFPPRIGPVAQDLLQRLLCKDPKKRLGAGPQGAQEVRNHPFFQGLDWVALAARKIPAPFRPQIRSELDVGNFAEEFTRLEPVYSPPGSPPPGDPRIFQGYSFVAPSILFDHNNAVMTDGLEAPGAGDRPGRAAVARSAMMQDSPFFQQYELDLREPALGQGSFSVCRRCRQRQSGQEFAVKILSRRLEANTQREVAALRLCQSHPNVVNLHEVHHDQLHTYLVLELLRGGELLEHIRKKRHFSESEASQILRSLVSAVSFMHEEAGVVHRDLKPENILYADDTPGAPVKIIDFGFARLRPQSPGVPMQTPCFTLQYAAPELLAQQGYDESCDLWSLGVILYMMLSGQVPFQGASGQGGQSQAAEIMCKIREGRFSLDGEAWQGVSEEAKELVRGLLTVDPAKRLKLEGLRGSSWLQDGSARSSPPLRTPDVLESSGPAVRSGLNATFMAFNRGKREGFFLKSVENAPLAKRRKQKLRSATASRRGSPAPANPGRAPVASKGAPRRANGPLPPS

Take `C=CC(=O)Nc1ccccc1Nc1nc(Nc2ccc(N3CCN(C)CC3)cc2)ncc1Cl`: the inhibition in test [1] stood at 87.2%; in test [2] it was 94.4%; in test [3], 42.4%; in test [4] it was 52.3%; in test [5], 24.5%; in test [6], 27.1%. Besides, the inhibition in test [7] is 6.8%.

For `COc1cc(O)c2c(c1)/C=C/C[C@H](O)[C@H](O)C(=O)/C=C\C[C@H](C)OC2=O`, the inhibition in test [1] came out at 59.4%; in test [2], 58.1%; in test [3], 3.1%; in test [4], 56.6%; in test [5] it was 39.8%; in test [6], 24.9%. For the same molecule, the inhibition in test [7] came out at 15.1%.

Take `C=CC(=O)Nc1ccccc1Oc1nc(Nc2cnn(CCOC)c2)ncc1Cl`: the inhibition in test [1] was 52.6%; in test [2] it was 65.4%; in test [3], -7.5%; in test [4], 53.7%; in test [5], 10.4%; in test [6], 34.4%. For the same molecule, the inhibition in test [7] is 20.9%.
